Sampled rows, rich in hits. Any-hit rate of the full collection: about 2.9%.
Apaf1 inhib – blocks human Apaf-1 apoptosome activity | reconstituted apoptosome caspase-3 activity, DEVD-Rh110 fluorescence | 0.71% of 330,000 active | AID 489030 | inhibition, % at 20 µM | O14727; active = inhibition of at least 40% at 20 µM;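 also: plate controls were DMSO wells for no effect and DEVD-CHO caspase inhibitor wells for full effect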
Target sequence (O14727 whole entry, looked up): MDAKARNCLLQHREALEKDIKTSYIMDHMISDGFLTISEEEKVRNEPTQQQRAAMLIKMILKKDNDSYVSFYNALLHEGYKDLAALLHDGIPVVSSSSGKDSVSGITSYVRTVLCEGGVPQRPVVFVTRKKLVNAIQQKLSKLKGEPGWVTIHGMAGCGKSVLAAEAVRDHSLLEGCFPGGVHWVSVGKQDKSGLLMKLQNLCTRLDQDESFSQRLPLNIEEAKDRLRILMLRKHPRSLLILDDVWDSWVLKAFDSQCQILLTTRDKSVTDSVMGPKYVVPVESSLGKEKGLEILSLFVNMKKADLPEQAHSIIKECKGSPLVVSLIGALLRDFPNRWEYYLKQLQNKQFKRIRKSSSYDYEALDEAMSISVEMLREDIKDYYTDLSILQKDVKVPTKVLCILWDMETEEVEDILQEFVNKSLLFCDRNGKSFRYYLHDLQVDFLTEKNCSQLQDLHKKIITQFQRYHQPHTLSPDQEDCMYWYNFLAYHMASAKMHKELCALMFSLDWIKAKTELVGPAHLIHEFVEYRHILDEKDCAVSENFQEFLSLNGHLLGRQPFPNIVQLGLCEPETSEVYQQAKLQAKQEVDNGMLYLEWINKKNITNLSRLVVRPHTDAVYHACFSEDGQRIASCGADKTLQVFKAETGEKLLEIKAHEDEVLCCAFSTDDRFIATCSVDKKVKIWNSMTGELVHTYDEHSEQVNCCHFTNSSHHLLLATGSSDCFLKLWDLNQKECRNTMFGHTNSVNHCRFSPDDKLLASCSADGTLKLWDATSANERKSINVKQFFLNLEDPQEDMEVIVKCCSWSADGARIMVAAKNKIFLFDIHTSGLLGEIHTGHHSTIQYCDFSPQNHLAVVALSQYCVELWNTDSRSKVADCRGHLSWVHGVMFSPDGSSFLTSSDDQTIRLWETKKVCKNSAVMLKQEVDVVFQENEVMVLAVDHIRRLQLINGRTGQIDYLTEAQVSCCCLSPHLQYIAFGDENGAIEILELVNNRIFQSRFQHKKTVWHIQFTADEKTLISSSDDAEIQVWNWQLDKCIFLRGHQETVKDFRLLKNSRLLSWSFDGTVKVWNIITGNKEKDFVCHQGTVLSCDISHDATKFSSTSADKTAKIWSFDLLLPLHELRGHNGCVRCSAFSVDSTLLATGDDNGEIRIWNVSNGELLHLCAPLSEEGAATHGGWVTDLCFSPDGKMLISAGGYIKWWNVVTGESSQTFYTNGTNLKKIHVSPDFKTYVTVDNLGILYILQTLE
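Material: cell-free apoptosome with Apaf-1, procaspase-3 and caspase-9; Buffer or medium: Hepes pH 7.5 with detergent and BSA; Reagent: cytochrome c trigger plus (Z-DEVD)2-Rh110 caspase-3 substrate; Times: compound with Apaf-1, dATP, procaspase-3 30 min, then 50 min reaction, room temperature; Technique: Rh110 fluorescence intensity.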
PfM18AAP inh – blocks P. falciparum M18 aspartyl aminopeptidase | recombinant PfM18AAP, H-Glu-NHMec fluorogenic cleavage | inhibition, % at 7.35 µM | 1.2% of 290,000 active;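 active = inhibition above the campaign mean inhibition over all tested compounds plus 3 SD, cut at about 28% in these data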;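 also: 0% = plate median of test compound wells and 100% = 2 mM ZnCl2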
UBC13 polyUb – inhibitors of human UBC13 polyubiquitin chain formation. P61088. TR-FRET. inhibition, % at 20 µM. 0.47% of 330,000 active; in the data active = inhibition above about 45%, passing the limit was not always enough; inconclusive = no clear call, values can overlap the other calls
PfGluPho inh – PfG6PD (Plasmodium falciparum) enzyme inhibition; PfGluPho enzyme, NADPH resazurin-diaphorase fluorescence; inhibition, % at 20 µM; 0.78% of 350,000 active; AID 504690;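 active = inhibition reaching at least a set limit at 20 µM in the primary screen, cut at about 59% in these data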;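 also: 0% = DMSO wells with substrate and 100% = DMSO wells lacking glucose-6-phosphate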
EBNA-1 inh – blocks EBNA-1 binding to DNA | 0.34% of 300,000 active | inhibition, % at 14.8 µM | EBNA-1 DNA binding, fluorescence polarization; in the data active = inhibition above about 28%
ZTA counter – ZTA (EBV) inhibition in EBNA-1 counter-screen; ZTA-DNA binding, fluorescence polarization; AID 2234; inhibition, % at 11 µM; P03206; 0.15% of 320,000 active; in the data active = inhibition above about 33%
Casp3 UBC13 ctr – counter-screen for UBC13 inhibitors: human caspase-3 inhibition | shares compounds with UBC13 polyUb | Recombinant caspase-3, Caspase-Glo 3/7 luminescence, 60 min | inhibition, % at 20 µM | 4% of 1,400 active | AID 488856;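 active = mean inhibition across replicates above about 26%, limit read from the data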;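 also: plate controls were DMSO with caspase-3 for no effect and DMSO wells lacking enzyme for full effect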
UBC13 conf – confirmation of human UBC13 polyubiquitin inhibitors. shares compounds with UBC13 polyUb. UBC13 polyubiquitination, TR-FRET, biochemical. inhibition, % at 10 µM. 68% of 1,400 active; in the data active = inhibition above about 45%; inconclusive = no clear call, values can overlap the other calls
Apaf-1 inh conf2 – Apaf-1 inhibition, single-dose confirmed. inhibition, % at 20 µM. shares compounds with Apaf1 inhib. AID 504614. reconstituted apoptosome, caspase-3 DEVD-Rh110 fluorescence. 25% of 1,800 active;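 active = mean inhibition of at least 40% at 20 µM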;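 also: plate controls were DMSO wells for no effect and DEVD-CHO caspase inhibitor control wells for full effect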
Rh110 quench – counter-screen for Apaf-1 inhibitors: fluorescence interference; shares compounds with Apaf1 inhib; Rh110 fluorescence interference, quenched caspase reaction; activation (fluorescence interference), % at 20 µM; 1,800 tested, under 10 active; AID 504615;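 active = signal rise of 40% or more at 20 µM, treated as a fluorescence artifact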
Fluor interf inh – shows fluorescence interference in the Apaf-1 inhibitor assay format; AID 588538; IC50, µM; 460 tested, under 10 active; fluorescence interference counterscreen, Apaf-1 assay format; shares compounds with Apaf1 inhib; call rule not given here
* marks the source's active call; other numbers are inactive results; u = inconclusive; x = no result shown.

SMILES	Apaf1 inhib	PfM18AAP inh	UBC13 polyUb	PfGluPho inh	EBNA-1 inh	ZTA counter	Casp3 UBC13 ctr	UBC13 conf	Apaf-1 inh conf2	Rh110 quench	others
Cc1nc(C)c(-c2csc(Nc3cccc(O)c3)n2)s1	8	1	2	39	10	4	x	x	x	x
CCN1CCN(C(=O)/C=C/c2cccc(Cl)c2)CC1	-1	0	-3	-5	-4	8	x	x	x	x
O=C(N/N=C/c1cccnc1)c1ccc(O)cc1	-3	0	3	2	-3	2	x	x	x	x
CCN1CCN(Cc2ccc(NC(=O)c3ccc(C)c(NC(=O)c4cc(-c5ccc(Br)cc5)n[nH]4)c3)cc2C(F)(F)F)CC1	45*	x	72*	3	5	11	2	65*	22	-2
CCCCN(CC)S(=O)(=O)c1ccc(C(=O)N(CCCN(C)C)c2nc3cc(C)cc(C)c3s2)cc1	47*	-1	80*	39	6	6	0	102*	15	7
FC(F)(F)c1cc(CCN2CCNC[C@@H]2CC2CCCCC2)cc(C(F)(F)F)c1	79*	x	87*	12	x	x	-1	97*	41*	22	Fluor interf inh=>100
Cc1cc2oc3cc(NCCC4CCCN4C)ccc3c(=O)c2cc1C (stereo unspecified)	44*	x	61*	19	2	-8	21	47*	9	17
CCOC(=O)C1=C(c2ccccc2)NC(N)=NC1c1ccc(OCc2ccc(Cl)cc2)c(OC)c1 (stereo unspecified)	58*	-3	49*	32	-11	7	6	87*	64*	6	Fluor interf inh=>100
CCN(CC)c1ccc(/C=N/N=C(c2ccccc2)c2ccccc2)c(O)c1	-5	-2	-5	-4	8	-2	x	x	x	x
NC1=NC[C@H](CC2CCCCC2)N1CCc1cc(C(F)(F)F)cc(C(F)(F)F)c1	74*	x	97*	3	-9	-7	-1	98*	50*	27	Fluor interf inh=>100
Cc1cc(=O)oc2ccc(OC(=O)CC(C)C)cc12	4	4	-3	23	-26	-15	x	x	x	x
Cc1csc(SCC(=O)Nc2oc(C)c3c(C)n[nH]c(=O)c23)n1	0	x	-1	0	7	17	x	x	x	x
COc1ccc2nc(C)cc(N/N=C/c3ccccc3)c2c1	50*	x	53*	22	x	14	6	49*	4	7
O=C(COc1ccccc1)NS(=O)(=O)c1ccccc1	-7	2	5	-18	0	-5	x	x	x	x
Cc1ccccc1Nc1nc(N)nc(COC(=O)/C=C/c2ccco2)n1	7	-8	-13	28	-7	0	x	x	x	x
CC1CCC2(CC1)NC(=O)N(CC(=O)NC(C)c1ccc(F)c(F)c1)C2=O (stereo unspecified)	0	x	7	-8	x	8	x	x	x	x
Cc1ccc(-c2csc3nc4c5ccccc5c(NCCCN(C)C)nn4c(=O)c23)cc1	42*	3	97*	2	-5	0	1	100*	58*	12	Fluor interf inh=>100
CCC(C)(C)c1ccc(OCCCC[n+]2cccc(C)c2C)c(C(C)(C)CC)c1	69*	3	82*	1	-6	19	-3	100*	54*	19	Fluor interf inh=>100
CCOC(=O)C1=C(COC(=O)c2sccc2C)NC(=O)NC1C (stereo unspecified)	-6	x	5	-15	x	-11	x	x	x	x
CC(C)n1cnc2c(N(C)c3ccccc3)nc(N(CCN(C)C)Cc3ccccc3)nc21	44*	x	57*	3	2	1	-4	38	20	12
CCN(CC)CCOc1ccc(/C(=C(/Cl)c2ccccc2)c2ccccc2)cc1	65*	4	73*	-10	6	-4	-3	56*	22	8
FC(F)(F)c1cc(CCN2CCNC[C@@H]2c2ccccc2)cc(C(F)(F)F)c1	61*	x	66*	6	x	x	3	62*	17	8
O=C(CN1C2CCCC1CC(NC(=O)c1ccco1)C2)Nc1ccccc1 (stereo unspecified)	2	6	0	10	3	6	x	x	x	x
O=C(CCl)N(c1ccccc1)C1CCCCC1	6	9	1	-7	-17	12	x	x	x	x
O=C1C=CC(=O)N1Cc1ccncc1	x	x	x	4	x	x	x	x	x	x
SMILES	Apaf1 inhib	PfM18AAP inh	UBC13 polyUb	PfGluPho inh	EBNA-1 inh	ZTA counter	Casp3 UBC13 ctr	UBC13 conf	Apaf-1 inh conf2	Rh110 quench	others
NC(=S)N=Nc1c(O)[nH]c2c(Cl)cc(Cl)cc12	x	x	x	-7	x	x	x	x	x	x
CCC[C@@H](CN1CCC[C@H]1CN1C(N)=NC[C@@H]1Cc1ccccc1)N1C[C@@H]([C@H](C)CC)N(CCc2ccc(Cl)c(Cl)c2)C1=N	67*	x	74*	2	x	x	0	74*	9	2
NC[C@@H]1O[C@H](C23CC4CC(CC(C4)C2)C3)Cc2c1ccc(O)c2O	42*	x	55*	19	-11	-2	-1	54*	3	6
COc1ccc(Cn2cccc(NC(=O)Nc3cccc(OC)c3)c2=O)cc1	-14	1	8	36	-3	13	x	x	x	x
COc1ccccc1C(CNC(=O)CNC(=O)c1ccccc1Cl)N1CCCC1 (stereo unspecified)	61*	x	51*	-9	x	2	-3	62*	43*	11	Fluor interf inh=>100
COc1ccc(CCNC(=O)COc2ccc(S(=O)(=O)N3CCOCC3)cc2C)cc1	0	-3	2	7	7	1	x	x	x	x
CC1CCN(C(=O)COC(=O)c2ccc3c(c2)OCO3)CC1	3	-20	-8	0	-17	-2	x	x	x	x
CCCCCCCCCCCCCCCC[n+]1ccc(/C=N/O)cc1	80*	-5	91*	15	-8	3	-2	88*	58*	17	Fluor interf inh=>100
CN(C)CCNc1ccc2nnn3c4ccc(O)cc4c(=O)c1c23	x	x	x	47	x	x	x	x	x	x
CCCCCCCNC(=O)C1(CC2CC(c3cccc(Br)c3)=NO2)CCNCC1 (stereo unspecified)	46*	0	96*	41	3	8	4	99*	38	8
COc1cccc(-c2sc3ccccc3c2-c2ccc(OCCN(C)C)cc2)c1	76*	x	80*	13	x	x	-2	79*	20	7
COc1ccc(Nc2cc(C)nc(NCc3ccccc3)n2)cc1	13	-11	34	21	-1	5	x	x	x	x
C1CCC(C(CC2CCCCN2)C2CCCCC2)CC1 (stereo unspecified)	61*	1	80*	-7	-3	7	0	66*	20	17
Cc1ccc(-n2c(C)n[nH]c2=S)cc1C	4	25	-17	30	1	2	x	x	x	x
